# Screens deposited in PubChem by several laboratories.
# The full list was thinned out, with hits kept by preference.
# Biofilm kill mix – clotrimazole potentiators killing C. albicans biofilm, primary screen, 4-compound mixtures | hit rate 0.02% among 120,000 | inhibition, % at 7.6 µM | C. albicans biofilm persisters + clotrimazole, fluorescence viability; primary screen in compound mixtures of four per well;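 note: compounds exposed to preformed 24 h biofilms for 48 h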
#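 Test system: C. albicans CAF4-2 wild-type biofilms; buffer or medium: RPMI/MOPS medium, pH 7.0; schedule: 24 h biofilm formation, then 48 h compound exposure, 37 °C; detection: Alamar Blue fluorescence; measure: percent inhibition of biofilm viability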
# ROMK primary – ROMK potassium channel modulators, primary screen, cell-based, thallium flux, MLSMR library; ATP-sensitive inward rectifier potassium channel 1 (Homo sapiens), P48048; Tet-inducible ROMK, thallium flux fluorescence; actives lie on both sides; hit rate 2% among 130,000; B-score at 10 µM; AID 1918, 2009;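 active = signal ratio slope over the read window, or its plate-corrected B-score, at least 3 SD from the plate mean, either direction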;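 note: B-score of the F/F0 ratio slope over 7 to 12 s after thallium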
# Target sequence (P48048 whole entry, looked up): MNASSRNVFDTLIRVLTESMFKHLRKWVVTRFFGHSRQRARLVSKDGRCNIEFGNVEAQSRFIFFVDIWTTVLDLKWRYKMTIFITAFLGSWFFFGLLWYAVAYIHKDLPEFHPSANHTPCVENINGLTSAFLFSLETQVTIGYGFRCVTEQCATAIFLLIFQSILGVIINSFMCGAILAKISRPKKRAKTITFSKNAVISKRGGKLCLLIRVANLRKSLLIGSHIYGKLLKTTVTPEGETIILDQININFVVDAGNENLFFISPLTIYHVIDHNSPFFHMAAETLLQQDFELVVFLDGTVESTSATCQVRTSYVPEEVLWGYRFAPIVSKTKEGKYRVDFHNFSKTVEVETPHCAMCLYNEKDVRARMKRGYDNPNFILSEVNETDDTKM
# ROMK retest – ROMK channel modulator hit retest, confirmation, cell-based, thallium flux, duplicate, resupplied hits. shares compounds with ROMK primary. fluorescence ratio; stronger effect = lower value. normalized thallium flux (F/F0 slope) at 10 µM. hit rate 54% among 3,000;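 active = Flux at 10 µM at least 3 SD below or above vehicle control mean in one or both replicates; inconclusive = no clear call, values can overlap the other calls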
# Numbers stand for hits; . = inactive; ? = inconclusive; / = no result given.
SMILES,Biofilm kill mix,ROMK primary,ROMK retest
Cc1ccc(/C=C2\SC(=S)N(c3cccnc3)C2=O)o1,.,/,/
CC(=O)Nc1ccc2nc(CN3CCC(CO)(CCc4ccccc4)CC3)ccc2c1,.,/,/
Cc1nc(NC(=O)/C=C/c2ccccc2)sc1C(=O)N1CCCCC1,.,.,/
CCOC(=O)C1(C)Oc2ccc(S(=O)(=O)CC)cc2NC1=O (configuration not stated),.,.,/
COc1ccc2[nH]c(CN3CCN(C(C)C)C(CCO)C3)c(C)c2c1 (configuration not stated),.,-7.8,.
COc1ccc(NS(=O)(=O)c2ccc3nc(COc4ccc(Cl)c(C)c4)[nH]c3c2)cc1,.,/,/
CCOC(=O)c1c(C)n(C)c2ccc(OC)c(NC(=O)CN3CCN(Cc4ccccc4)CC3)c12,/,-3.2,0.068
O=C(/C=C/c1cccs1)Nc1ccc(Br)cn1,.,/,/
O=C(Nc1ccc2c(c1)OCO2)C1CCN(C(=O)c2ccc([N+](=O)[O-])cc2)CC1,.,.,/
CC1(C(=O)NCCCN2CCOCC2)Oc2cccnc2NC1=O (configuration not stated),.,.,/
CC(C)CSC1=NSC2=NC(=O)/C(=C\c3coc4ccccc4c3=O)C(=N)N12,.,/,/
CC(=O)Nc1ccc(NCN2C(=O)[C@@H]3[C@H]4CC[C@H](C4)[C@@H]3C2=O)cc1,.,.,/
COc1ccc(Br)cc1CSC(=N)N,.,.,/
CCn1cc(CNC(=O)c2cc(COc3ccc(F)cc3F)on2)cn1,.,.,/
Cc1ccc(NC(=O)COc2ccccc2CNC(C)(C)CC(C)(C)C)cc1,/,-3.58,0.05
COc1ccc(/C=C2\CCOC2=O)cc1,.,/,/
CCOC(=O)C1(CCc2ccccc2)CCN(Cc2c(O)cccc2OC)CC1,.,-2.8,0.055
O=C(NC1CCCCC1)C(=S)N1CCCC1,.,.,/
CCOC(=O)c1c(N)c2cc([N+](=O)[O-])ccc2n1C,.,/,/
CC1=NNC(=O)C1C(c1ccc(Cl)cc1)C(C#N)C#N (configuration not stated),.,.,/
CC(=O)Nc1ccc2c(c1)C(=O)N(c1cccc(C)c1)C2=O,.,/,/
O=C(NCCc1ccccc1)C1CCCN(S(=O)(=O)c2cccc3nsnc23)C1 (configuration not stated),.,/,/
CCn1cc(C(=O)NCc2ccc(C)o2)c2cc(OC)c(OC)cc2c1=O,/,/,?
O=C1c2ccccc2C(=O)N1CCSc1nc2ccccc2c(=O)n1CCCN1CCOCC1,.,.,/
Cc1csc(NC(=O)C(NC(=O)c2ccccc2F)C(C)C)n1 (configuration not stated),.,.,/
SMILES,Biofilm kill mix,ROMK primary,ROMK retest
O=C(Nc1ccc(O)cc1)C1CC=CCC1 (configuration not stated),/,/,.
Cc1ccc(C)c(-n2c3nc(=O)[nH]c(=O)c-3cc3cc([N+](=O)[O-])ccc32)c1,.,/,0.043
O=C(Nc1ccc(Oc2cccc(C(F)(F)F)c2)nc1)c1cccs1,.,/,0.064
Cc1cccc(C(=O)Nc2ccnc(-c3cccnc3)n2)c1,.,.,/
CCN(CC)CCn1c(=N)n(CC(O)COc2cccc(C)c2)c2ccccc21 (configuration not stated),.,.,/
Cc1ccc(Nc2nc(CSc3nnc(-c4ccc(F)cc4)n3C)cs2)cc1,.,.,/
COc1ccc(C)cc1NC(=O)c1ccccc1NS(=O)(=O)c1ccc(Cl)s1,.,-3.7,/
COc1ccc(S(=O)(=O)NC(C)C(=O)O)cc1 (configuration not stated),/,1,.
CC(=O)c1ccc(C(=O)Nc2nnc(-c3ccc(Cl)cc3)o2)cc1,.,/,/
N#C/C(=C\c1cccnc1)C(=O)Nc1ccccc1,.,-4.2,0.053
O=C(Nc1ccccc1F)Nc1cc(S(=O)(=O)N2CCOCC2)ccc1N1CCCC1,.,.,/
NCC/C=C1/c2ccccc2CSc2ccccc21,.,-5.18,/
COc1ccc2nc3c(cc2c1)c(NC(=O)c1cccs1)nn3CC(C)C,/,/,.
COc1ccc2cc(C(=O)N/N=C/c3sc4ccccc4c3O)ccc2c1,.,-2.81,0.0484
COc1ccc(C(=O)CNc2ccc(C)cc2C)cc1,.,.,/
N#C/C(=C(/O)c1ccc(Cl)c([N+](=O)[O-])c1)c1nc2ccccc2[nH]1,.,/,/
CCN(CC)CCNC(=O)c1ccc(Sc2ccc(Cl)cc2)c(NC(C)=O)c1,.,.,/
CC1(C)CN(c2ccc(Br)cc2Br)C1=O,.,/,/
COc1ccccc1NS(=O)(=O)c1cccc(C(=O)NCc2ccco2)c1,.,.,/
CC(C)=CCN1CCN(Cc2cnc(-c3ccccc3)s2)CC1CCO (configuration not stated),.,.,/
NS(=O)(=O)c1ccc(NC(=S)NC(=O)c2ccc(Br)o2)cc1,.,/,/
CC(C)S(=O)(=O)c1cnc(-c2cccnc2)nc1N,.,.,/
CCOC(=O)CSC1=NC(=O)/C(=C/c2ccc(Br)cc2)S1,.,.,0.061
CCCC1=C(C(=O)OCC)C(c2cccs2)C(C#N)=C(N)O1 (configuration not stated),/,2.28,.
COc1cc(/C=N/NC(=O)c2cccnc2)ccc1OC(=O)c1ccc([N+](=O)[O-])cc1,.,.,/
SMILES,Biofilm kill mix,ROMK primary,ROMK retest
O=C(NC(=S)N1CCN(Cc2ccc3c(c2)OCO3)CC1)c1ccc(Cl)cc1,.,/,/
O=C(N/N=C/c1cn(Cc2ccccc2)c2ccccc12)c1cccnc1,.,/,/
COc1ccc(CNCC(O)COc2ccc(C)cc2[N+](=O)[O-])cc1 (configuration not stated),.,-2.6,0.063
COc1ccc([N+](=O)[O-])cc1N(CC(=O)NCCCOC(C)C)S(C)(=O)=O,.,.,/
N#C/C(=C\c1ccccc1)C(=O)Nc1cc(S(=O)(=O)N2CCOCC2)ccc1N1CCCC1,.,/,0.056
Cc1ccc(C)c(N2CCN(C(=O)CCNC(=O)Cn3ccc4ccccc4c3=O)CC2)c1,/,.,/
CCOC(=O)C1(CCc2ccccc2)CCN(Cc2ccc(OC)cc2)CC1,.,.,/
CCOc1ccc(C2CC(c3ccc(F)cc3)n3ncnc3N2)cc1 (configuration not stated),.,.,/
CCOC(=O)CNc1nc(Cl)c(C#N)s1,.,.,/
COc1ccc(NC(=S)N/N=C/c2cccn2Cc2ccc(F)cc2Cl)cc1,.,1.35,/
COc1ccc(/C=N/NC(=O)c2cccnc2)cc1COc1ccc(NC(C)=O)cc1,.,3.9,?
O=c1c2cc3c(nc2[nH]c(=S)n1-c1ccccc1)CCCC3,.,/,/
CCOC(=O)C(=CNc1ccccc1N1CCOCC1)C(=O)OCC,.,/,0.064
O=c1oc(-c2ccccc2)nc2sc3c(c12)CCCC3,/,.,/
Cc1ccc2[nH]c3c(N4CCN(Cc5ccccc5)CC4)ncnc3c2c1,/,.,/
CN(C(=O)COC(=O)c1ccccc1C(=O)N1CCN(c2ccccc2)CC1)c1ccccc1,.,.,/
CCOc1ccccc1NS(=O)(=O)c1cn(C)c(=O)n(C)c1=O,.,.,/
COc1ccc(Br)c(C(=O)NC2CCCC2)c1,.,.,/
Cc1cc(C(C)(C)C)cc(C)c1Cn1c2[n+](c3ccc(C(F)(F)F)cc31)CCCCC2,.,-4.91,0.0479
O=C(Cc1c[nH]c2ccccc12)Nc1ccc(N2CCOCC2)cc1,.,.,/
Cc1ccc(F)c(NC(=O)c2ccc(Cn3cc(Cl)cn3)cc2)c1,.,.,/
